Data on one compound can be found in ChEMBL document CHEMBL1152736, “Synthesis and biological testing of thioalkane- and thioarene-spaced bis-beta-D-glucopyranosides” (Bioorg Med Chem, 2009).

Format in all cases: functional, cell-based
For test [1], the system named is U-937. Briefly: Stimulation of growth of human U937 cells at 25 to 50 uM after 24 hrs.
Test [2] relates to MOLT-3. Briefly: Stimulation of growth of human MOLT3 cells at 25 to 50 uM after 24 hrs.
The test system of test [3] is U-937. Briefly: Reduction in viability of human U937 at 75 uM after 24 hrs by MTS assay. The procedure, abridged:
(§1)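 MTS colorimetric assay: 2 × 10⁴ cells in 100 µL RPMI-1640 with 5% FBS, 2 mM L-glutamine and penicillin–streptomycin, with compound or DMSO vehicle for 24 h. MTS reagent then added for 4 h and absorbance read at 490 nm. Mean and SD of three determinations. Comparison with vehicle by Student's t-test.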
In general terms: Tetrazolium assays rely on reduction of a dye to a coloured formazan, in cell work by metabolically active cells.

The subject of test [4] is MOLT-3. Briefly: Reduction in viability of human MOLT3 cells at 75 uM after 24 hrs by MTS assay. The procedure, abridged: as §1
The subject of test [5] is MOLT-3. Briefly: Induction of apoptosis in human MOLT3 cells at 10 uM after 24 hrs by fluorescence microscopy. A digest of the protocol:
(§2)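 Cells exposed 24 h to DMSO vehicle or test agent at 10–75 µM. Stained with acridine orange; apoptosis scored morphologically by fluorescence microscopy, over 600 cells analyzed. % apoptosis = apoptotic cells / total cells counted × 100. Mean and SD of three determinations. Comparison with vehicle by Student's t-test (MOLT3) or Tukey HSD (U937).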

The test system of test [6] is U-937. Briefly: Induction of apoptosis in human U937 cells at 10 uM after 24 hrs by fluorescence microscopy. The procedure, abridged: as §2
Test [7] relates to U-937. Briefly: Induction of apoptosis in human U937 cells after 24 hrs by fluorescence microscopy. The procedure, abridged: as §2
Test [8] relates to MOLT-3. Briefly: Induction of apoptosis in human MOLT3 cells after 24 hrs by fluorescence microscopy. A digest of the protocol:
as §2

Molecules are shown by their SMILES. Active and inactive are the calls of the source. The calls are words filed in the database; no cut-off is given here.

With `C=C(CO[C@@H]1O[C@H](COC(C)=O)[C@@H](OC(C)=O)[C@H](OC(C)=O)[C@H]1OC(C)=O)[S+]([O-])c1cccc([S+]([O-])C(=C)CO[C@@H]2O[C@H](COC(C)=O)[C@@H](OC(C)=O)[C@H](OC(C)=O)[C@H]2OC(C)=O)c1` (stereo partly drawn), the result in test [1], in test [2], in test [3] and in test [4] was Active. Moreover, the result in test [5] and in test [6] was inactive. In addition, the Activity entry in test [7] and in test [8] was “Dose-dependent effect” in each case.
